Measured values: ChEMBL document CHEMBL1130234 (J Med Chem, 1997)

Assays:
[1] = Partition coefficient (logP); format: physicochemical; details: octanol/water
HaCaT [2] = assay: Antiproliferative (inhibition of cell growth) activity against HaCaT cells (human keratinocyte line); format: functional, cell-based
Procedure, shortened: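 HaCaT human keratinocytes treated for 48 h. Proliferation assessed by directly counting dispersed cells under a phase-contrast microscope; N = 3, significance versus control at P < 0.01.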

HaCaT [3] = assay: Cytotoxic activity (2 uM) was measured by the amount of LDH (mU) release in HaCaT cells.; format: functional, Homo sapiens
Procedure, shortened: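 HaCaT cells exposed to test compound at 2 μM; LDH activity (mU) released into the culture medium measured and compared with vehicle control; N = 3.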

[4] = biological target: T1, Arachidonate 5-lipoxygenase (Bos taurus, UniProt Q9BEG3); assay: 5-LO inhibitory activity was determined by inhibition of LTB4 biosynthesis in bovine polymorphonuclear leukocytes (PMNL); format: functional, cell-based
T1 sequence (Q9BEG3 whole entry): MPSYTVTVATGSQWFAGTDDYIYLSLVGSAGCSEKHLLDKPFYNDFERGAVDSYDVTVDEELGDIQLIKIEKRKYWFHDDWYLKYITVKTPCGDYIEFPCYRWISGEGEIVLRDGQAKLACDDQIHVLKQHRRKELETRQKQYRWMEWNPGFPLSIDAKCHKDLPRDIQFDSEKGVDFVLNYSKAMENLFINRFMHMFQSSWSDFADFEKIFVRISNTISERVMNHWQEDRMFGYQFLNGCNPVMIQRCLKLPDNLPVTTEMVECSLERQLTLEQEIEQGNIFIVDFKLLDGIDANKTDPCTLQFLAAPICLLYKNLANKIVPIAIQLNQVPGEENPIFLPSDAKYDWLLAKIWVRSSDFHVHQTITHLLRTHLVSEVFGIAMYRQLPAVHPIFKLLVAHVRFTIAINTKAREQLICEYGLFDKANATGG
Procedure, shortened: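 LTB4 biosynthesis measured in bovine polymorphonuclear leukocytes, with NDGA as the standard inhibitor; N = 3 or more, significance versus control at P < 0.01.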

[5] = Antioxidant potential was assessed from reducing activity against 2,2,di-phenyl-1-picrylhydrazyl.

Row | Structure (SMILES) | logP [1] | IC50 (HaCaT [2]) [µM] | LDH (HaCaT [3]) [mU] | IC50 [4] [µM] | kDPPH [5] [M⁻¹ s⁻¹]
1 | COc1cccc2c1C(=O)c1c(cccc1OC)C2 | 3.88 | > 5 | 144 | > 30 | –
2 | COc1cccc2c1Cc1c(OC)cccc1C2=O | 3.68 | > 5 | 137 | 8 | < 2
3 | O=C1C=CC(=O)c2c(O)cccc21 [JUGLONE] | – | 0.8 | 384 | 17 | 6.6
4 | O=C(c1ccccc1)c1cccc2c1C(=O)c1c(O)cccc1C2 | 3.99 | 4.3 | – | 27 | 39.6
5 | O=C1c2ccccc2Cc2ccccc21 [ANTHRONE] | 3.46 | > 5 | 165 | 2 | < 2
6 | Cc1ccc2c(c1O)C(=O)c1c(O)cccc1C2 | 4.99 | 1.5 | 126 | > 30 | 17.2
7 | O=Cc1ccc2c(c1O)C(=O)c1c(O)cccc1C2 | 4.06 | > 5 | – | 6 | > 100
8 | CC(C)=CCc1c(C)cc(O)c2c1Cc1c(CC=C(C)C)c(O)cc(O)c1C2=O | 6.56 | > 5 | – | 25 | 8.2
9 | O=C(O)c1cc(O)c2c(c1)Cc1cccc(O)c1C2=O | 2.96 | > 5 | – | 3 | > 100
10 | O=C1c2c(O)cccc2C(Cc2ccccc2)c2cccc(O)c21 | 4.5 | > 5 | 135 | > 30 | < 2
11 | O=C1c2c(O)cccc2Cc2cc(CO)cc(O)c21 | 3.37 | 0.7 | 376 | 30 | 20.1
12 | O=C1c2ccccc2Cc2c1ccc(O)c2O | 3.81 | > 5 | 144 | 4 | > 100
13 | O=C1c2c(O)cccc2C(Cc2ccccc2)(Cc2ccccc2)c2cccc(O)c21 | 4.33 | > 5 | 167 | > 30 | < 2
14 | O=C1c2ccccc2Cc2cccc(O)c21 | 3.99 | > 5 | 170 | 13 | 9.6
15 | Nc1cccc2c1Cc1ccccc1C2=O | 2.46 | > 5 | – | 20 | 15.3
16 | O=C1c2c(O)cccc2C(OCc2ccccc2)c2cccc(O)c21 | 4.25 | 3.8 | – | > 30 | –
17 | O=C1c2cccc(O)c2C(=O)c2c(O)cccc21 [DANTHRON] | 4.16 | > 5 | 170 | > 30 | < 2
18 | O=C1c2cccc(Cl)c2Cc2c(Cl)cccc21 | 5.05 | 2.1 | – | – | 3.4
19 | CC(C)=CCc1c(C)c(CC=C(C)C)c2c(c1O)C(=O)c1c(O)cc(O)c(CC=C(C)C)c1C2 [HARUNGANOL B] | 8.01 | > 5 | – | > 30 | 3.1
20 | O=C1c2c(Cl)cccc2Cc2cccc(Cl)c21 | 3.51 | > 5 | – | 4 | < 2
21 | Cc1cc(O)c2c(c1)Cc1cccc(O)c1C2=O | 4.8 | 1.5 | 211 | > 30 | 15.3
22 | O=CC1c2cccc(O)c2C(=O)c2c(O)cccc21 | 2.79 | 1.9 | 124 | – | < 2
23 | O=C1c2cccc(O)c2Cc2cccc(O)c21 | 3.51 | 4.3 | 191 | – | 13.5
24 | CCC(=O)c1ccc2c(c1O)C(=O)c1c(O)cccc1C2 | 4.59 | 3.3 | – | – | > 100
25 | Oc1cccc(O)c1O [PYROGALLOL] | 1.19 | > 5 | – | 4 | > 100
26 | O=C1c2ccccc2Cc2ccc(O)c(O)c21 | 3.19 | 1.9 | – | 4 | 41.5
27 | O=C1c2c(O)cccc2C(O)c2cccc(O)c21 | 2.91 | > 5 | – | > 30 | < 2
28 | CCC1c2cccc(O)c2C(=O)c2c(O)cccc21 | 4.37 | > 5 | 161 | > 30 | < 2
